According to ChEMBL document CHEMBL4513216, “Probing the Open Global Health Chemical Diversity Library for Multistage-Active Starting Points for Next-Generation Antimalarials” (ACS Infect Dis, 2020):

Assay: Toxicity liver stage against HepG2, at 10uM
Assay type: cell-based
Set-up: test concentration 10 uM, cell line HepG2-A16-CD81EGFP
Conditions: human, HepG2-A16-CD81EGFP cells; read-out: INHIBITION
In short: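 Uninfected HepG2-A16-CD81EGFP cells, 3 × 10^3 per well, 1536-well, plated on prespotted compound at 10 μM final, parasite-free screening media added to match infected plates; puromycin 10 μM positive, DMSO 0.5% negative; run in parallel with 48 h PbLuc assay at 37 °C, 5% CO2; viability by CellTiter-Glo luminescence, normalized to controls.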

CN1[C@H](Cn2cccn2)C[C@@H]2CN(C(=O)Cc3cccs3)CC[C@@H]21
cytotoxicity at 10 µM: 9.58%

COc1ccc(C2CCCN2C(=O)NCCNc2ncccn2)cc1 (stereo not given)
cytotoxicity at 10 µM: -8.18%

CCOC1CC2(CCN(C(C)=O)CC2)c2cc(F)ccc21 (stereo not given)
cytotoxicity at 10 µM: -143%

CS(=O)(=O)c1cc(Cl)cnc1C1CCCN(C(=O)C2CCOCC2)C1 (stereo not given)
cytotoxicity at 10 µM: 4.34%

Cc1ccccc1N1CC(C)N(Cc2ccc(C)c(F)c2F)CC1=O (stereo not given)
cytotoxicity at 10 µM: -1.66%

Cc1ccc(S(=O)(=O)N2CSCC2C(=O)N(C)C2CC2)cc1Cl (stereo not given)
cytotoxicity at 10 µM: -9.42%

Cc1cccnc1NC(=O)CSc1ccc2c(c1)OCCO2
cytotoxicity at 10 µM: -1.66%

COc1ccc(NC(=O)CN2CCS(=O)(=O)CC2)cn1
cytotoxicity at 10 µM: 11.8%

O=C1CN(c2ccc(CNC(=O)Nc3nnc(C4CC4)s3)cc2)CCN1
cytotoxicity at 10 µM: -3.73%

CN(Cc1ccccc1)C(=O)CCN1CCC2(CC1)[C@H](O)C[C@@H]2O
cytotoxicity at 10 µM: -7.55%

Cc1ccccc1-n1cnc(Cl)c1C(=O)O
cytotoxicity at 10 µM: -4.11%

Cc1ccc2[nH]c(-c3cn(C4CCNCC4)nn3)nc2c1C
cytotoxicity at 10 µM: -4.92%

CCC(C)NC(=O)CCc1ccc(OCC(F)(F)F)c(OC)c1 (stereo not given)
cytotoxicity at 10 µM: -3.27%

Nc1nc(N2CCCCC2)ncc1C(=O)NCc1ccc(F)c(Cl)c1
cytotoxicity at 10 µM: -17.2%

Cc1nn(C)c2c(=O)n(C(C)C)c(NCC3CCCO3)nc12 (stereo not given)
cytotoxicity at 10 µM: 13.9%

Cc1c[nH]c(CN2CC[C@@]3(O)CCN(C(=O)C4CCCC4)C[C@H]3C2)n1
cytotoxicity at 10 µM: 3.11%

Cc1ccc(-c2nnc(C3CCCN3S(=O)(=O)c3cnn(C)c3C)o2)s1 (stereo not given)
cytotoxicity at 10 µM: 5.35%

Cc1cccc(C(=O)N2CCN(c3ccc(-n4cccc4)nn3)CC2)c1
cytotoxicity at 10 µM: 67.1%

CCN1CC[C@@]2(C(=O)N(C)C)CCN(C(=O)NC(C)C)CC[C@@H]12
cytotoxicity at 10 µM: -15.2%

N#Cc1cnn(-c2ccc(C(=O)Nc3ccccn3)cc2)c1N
cytotoxicity at 10 µM: -9.03%

CCn1ccnc1-c1nc2cc(S(=O)(=O)N3CCCC3)ccc2n1C
cytotoxicity at 10 µM: -22.3%

Cc1ccc(N2CCC(N3C[C@@H](CN(C)C)[C@@H](CO)C3)CC2)cc1
cytotoxicity at 10 µM: -0.608%

CCC1CCCCN1CCNC(=O)N1CCN(Cc2ccon2)CC1 (stereo not given)
cytotoxicity at 10 µM: -2.01%

CCCn1cnnc1CNC(=O)CC1C(=O)NCCN1CC=C(C)C (stereo not given)
cytotoxicity at 10 µM: 6.64%

O=C(NCc1ccccc1)N1CCn2c(Cn3cccn3)cnc2C1
cytotoxicity at 10 µM: -71%

CN(C)C(=O)COC[C@H]1CC[C@@H]2[C@@H](CCN2Cc2ccccn2)O1
cytotoxicity at 10 µM: -18.7%

Cc1nn(C)c(C)c1CCC(=O)N1CCCOC(Cn2cccn2)C1 (stereo not given)
cytotoxicity at 10 µM: -2.86%

c1cn(-c2ccc(CN3CCOC(Cn4cncn4)C3)cc2)cn1 (stereo not given)
cytotoxicity at 10 µM: 1.25%

CC(C)CN1CCn2c(nc3cc(C(=O)NC(C)C)ccc32)C1
cytotoxicity at 10 µM: 0.889%

O=C(c1ccc(F)cc1)N1CCN2C[C@H](Oc3cccnc3)C[C@H]2C1
cytotoxicity at 10 µM: 3.77%

O=c1[nH]cnc2c1CCN(S(=O)(=O)c1ccc(OC(F)(F)F)cc1)C2
cytotoxicity at 10 µM: 1.61%

CCS(=O)(=O)NCCNC(=O)N(Cc1ccc(C)o1)C(C)C
cytotoxicity at 10 µM: 1.84%

CC(C)c1csc(C2CCCN(C(=O)Cn3ccccc3=O)C2)n1 (stereo not given)
cytotoxicity at 10 µM: -14.4%

CC(CCn1cccn1)N1CCC(n2cc(C(C)(C)N)nn2)CC1 (stereo not given)
cytotoxicity at 10 µM: -4.78%

CCOc1nnc(CN2CCC(N(C)Cc3noc(C)n3)C2)s1 (stereo not given)
cytotoxicity at 10 µM: -7.3%

O=C(c1ccc(N2CCCC2)nn1)N1CCCc2ccc(F)cc21
cytotoxicity at 10 µM: -1.7%

Cc1nc(N2CCCC2)nc(C)c1NS(C)(=O)=O
cytotoxicity at 10 µM: 1.61%

O=C(C1CCCCC1)N1CCC2(CC1)CNCc1ccccc12
cytotoxicity at 10 µM: -6.13%

CCCN1CCC(N(C)C(=O)c2cc(C)nc3cc(F)ccc23)CC1
cytotoxicity at 10 µM: 0.906%

CC(=O)N1CCC2(CC1)CNc1c(F)cccc12
cytotoxicity at 10 µM: 4.79%

CN(C)c1nc2c(c(N(C)C)n1)CCN(C(=O)CN1C[C@H]3CC[C@@H]1C3)C2
cytotoxicity at 10 µM: 4.45%

CCOCC(O)CN1CCN(C(=O)c2ccc(N(C)C)nc2)CC1 (stereo not given)
cytotoxicity at 10 µM: -5.18%

CCN1CCC(c2nnc(CN3CCCC3)n2C2CC2)CC1
cytotoxicity at 10 µM: -7.3%

CN1CCCC1CNC(=O)CCCOc1ccc(F)cc1 (stereo not given)
cytotoxicity at 10 µM: -7.67%

COc1ccccc1CCNC(=O)NC(C)COCC(F)(F)F (stereo not given)
cytotoxicity at 10 µM: 8.91%

CCOc1ccc(C(=O)N2C[C@@H]3CC[C@H]2CN(C(=O)C2CCC2)C3)cc1
cytotoxicity at 10 µM: -4.68%

CCCNC(=O)c1ccc(NC(=O)NC(C)c2ccccn2)cc1 (stereo not given)
cytotoxicity at 10 µM: 9.15%

COc1cccc2c1OCC(C(=O)N1CCC(NS(C)(=O)=O)CC1)C2 (stereo not given)
cytotoxicity at 10 µM: 1.49%

CC(C)NC(=O)CCC(=O)N1CCC(c2noc3cc(F)ccc23)CC1
cytotoxicity at 10 µM: 2.13%

CCOCC1CN(C(=O)c2ccco2)Cc2nn(C)cc21 (stereo not given)
cytotoxicity at 10 µM: 3.86%

O=S(=O)(Nc1ccc2c(c1)OCCO2)N1CCCCC1
cytotoxicity at 10 µM: 3.96%

CCc1cnc(CN(C(C)=O)C2CCN(CCc3ccccc3)C2)o1 (stereo not given)
cytotoxicity at 10 µM: -8.17%

COCCn1cc2c(n1)C(CNCc1ccc(F)cc1)OCC2 (stereo not given)
cytotoxicity at 10 µM: -9.47%

Cc1ccc(C)c(NS(=O)(=O)c2cc3c(c(C(=O)O)c2)OCCO3)c1
cytotoxicity at 10 µM: -0.882%

Cc1ccc(CN2CCC3(C2)C(=O)N(CC(N)=O)c2ccccc23)s1 (stereo not given)
cytotoxicity at 10 µM: 5.37%

COCc1nc(CNC2CSCCSC2)no1
cytotoxicity at 10 µM: 8.33%

CC(=O)N1CC2(CCCN(Cc3ccc(Cl)cc3)C2)Cc2ccccc21 (stereo not given)
cytotoxicity at 10 µM: 10.6%

CCOc1ccccc1C(=O)NCc1nncn1C1CC1
cytotoxicity at 10 µM: 3.3%

O=C(N1CCC(Oc2ccncc2)CC1)C1(c2ccc(F)cc2)CC1
cytotoxicity at 10 µM: -7.66%

Fc1ccc(F)c(CN2CCC(c3n[nH]c4ncccc34)CC2)c1
cytotoxicity at 10 µM: -25.4%

Cc1ccc(NC(C)C(=O)NCc2cccs2)cc1Cl (stereo not given)
cytotoxicity at 10 µM: -2.27%

CCOc1ccnc(N[C@@H](Cc2ccccc2)C(N)=O)n1
cytotoxicity at 10 µM: 10.7%

O=C(NCc1ccco1)[C@@H]1CCO[C@@H]2CCN(c3ncccn3)C[C@@H]21
cytotoxicity at 10 µM: -68.3%

Cc1nc(CN2CCOCC3(CCN(c4ncccn4)C3)C2)cs1 (stereo not given)
cytotoxicity at 10 µM: -22.8%

Nc1cc(C(=O)N2CCC3(CC2)Nc2ccccc2NC3=O)ccn1
cytotoxicity at 10 µM: 6.13%

CCOc1ncccc1CNC(=O)N1CCC(n2cncn2)CC1
cytotoxicity at 10 µM: -1.26%

N#Cc1cccc(S(=O)(=O)N(CC2CCC2)c2cn[nH]c2)c1
cytotoxicity at 10 µM: 10.9%

O=C1NCCN(C(=O)CCN2CCCO2)C1c1cccc(F)c1 (stereo not given)
cytotoxicity at 10 µM: 5.47%

COc1ccccc1-c1cc(NC(=O)COCC2CC2)[nH]n1
cytotoxicity at 10 µM: -116%

Cc1cc(C[C@@H]2COC[C@H]2NCc2ccc(C(C)C)cc2)on1
cytotoxicity at 10 µM: -30.4%

Cc1nn(CCC#N)c(C)c1CCC(=O)N(C)C
cytotoxicity at 10 µM: -7.33%

CC1CN(CC2CCCC2)CCN1c1ccc2nncn2n1 (stereo not given)
cytotoxicity at 10 µM: 6.36%

O=C1CCCN1CCCNCc1cc(O)c2cccc(F)c2n1
cytotoxicity at 10 µM: -1.16%

CN1CCO[C@@H]2CN(S(=O)(=O)c3cccnc3)C[C@@H]2C1
cytotoxicity at 10 µM: 6.17%

Cc1cc(NC(=O)CN2CCCC2c2c(C)nn(C)c2Cl)on1 (stereo not given)
cytotoxicity at 10 µM: -0.945%

CCCN(Cc1cccnc1)C(=O)C1CCNC1 (stereo not given)
cytotoxicity at 10 µM: 8.97%

CC(=O)N1CCN(C(=O)NC(C)C)CC2(CC(=O)N(C)C2)C1 (stereo not given)
cytotoxicity at 10 µM: -4.13%

CC(C)c1nc(C2CCCN2CC(=O)Nc2nncs2)no1 (stereo not given)
cytotoxicity at 10 µM: -3.13%

CC(=O)N1CCN(C(=O)NCCCN(C(C)C)S(C)(=O)=O)CC1
cytotoxicity at 10 µM: -14%

Cc1cccc(C(C)(C)CNc2cn[nH]c(=O)c2Cl)c1
cytotoxicity at 10 µM: 23.3%

CNC(=O)NC(=O)CN1CCC(c2cccc(F)c2)C1 (stereo not given)
cytotoxicity at 10 µM: -8.75%

O=C(CCc1ccccc1F)NS(=O)(=O)c1ccc2c(c1)OCCCO2
cytotoxicity at 10 µM: -3.2%

Cc1cnn(CC2CCN(CC(O)c3ccccc3)CC2)c1 (stereo not given)
cytotoxicity at 10 µM: -8.46%

COCCC1(C(=O)NCCc2nncn2C2CC2)CCC1
cytotoxicity at 10 µM: -9.22%

CCC(=O)N1CCCN(Cc2cc(F)cc(Br)c2)CC1
cytotoxicity at 10 µM: 10.3%

O=C(O)c1cccc(N2CCC(Oc3cccc(F)c3)CC2)n1
cytotoxicity at 10 µM: -44.1%

N#Cc1ccccc1C(=O)N1C[C@@H]2CC[C@H]1CN(Cc1ccccc1)C2
cytotoxicity at 10 µM: 1.43%

Cc1ccc(C2CN(CCS(C)(=O)=O)CCO2)c(C)c1 (stereo not given)
cytotoxicity at 10 µM: 3.03%

COc1ccc(C2Nc3cc(Cl)ccc3C3=NCCN32)cc1CO (stereo not given)
cytotoxicity at 10 µM: -19.3%

Cc1ccc(NC2CCN(C(=O)CCNc3ncccn3)CC2)nn1
cytotoxicity at 10 µM: -7.69%

NC(=O)Nc1cc(Br)cnc1OCC(F)(F)F
cytotoxicity at 10 µM: 8.28%

COCCN(C)CCN1CC2(CCN(C3CCCCC3)CC2)OC1=O
cytotoxicity at 10 µM: 3.73%

CS(=O)(=O)NCCNc1ncnc2cccc(F)c12
cytotoxicity at 10 µM: 3.17%

Cc1ccccc1CC(=O)N1CCOCC1c1c(C)n[nH]c1C (stereo not given)
cytotoxicity at 10 µM: -5.6%

Cc1ccc(CN(C)C(=O)CNC(=O)N2CCc3ccccc3C2)o1
cytotoxicity at 10 µM: 5.95%

CCN(C)S(=O)(=O)c1c(F)cc(NC(C)=O)cc1F
cytotoxicity at 10 µM: -40.7%

C[C@H](NC(=O)C1CC1)c1nc2cc(-c3ccc(F)cc3)ncn2n1
cytotoxicity at 10 µM: -23%

Cc1nc2c(c(NC(C)C)n1)CCN(Cc1cccnc1)CC2
cytotoxicity at 10 µM: 6.4%

CN1CCN([C@@H]2CCN(C3CCOCC3)[C@H]2Cc2cnn(C)c2)CC1
cytotoxicity at 10 µM: 5.07%

Cn1cnc2ccc(NC(=O)CCCn3cccn3)cc2c1=O
cytotoxicity at 10 µM: 4.31%

CCc1ncc2c(n1)CN(C(=O)c1c(C)[nH]c(C(C)=O)c1C)C2
cytotoxicity at 10 µM: -45.9%

Cc1nc(C)n(CC2CN(Cc3cccc(OC(C)C)c3)CCO2)n1 (stereo not given)
cytotoxicity at 10 µM: -5.44%

O=C(CNC(=O)Nc1c(F)cccc1Oc1ccccc1)NC1CC1
cytotoxicity at 10 µM: 6.45%

COc1ccc(Br)cc1SCCC(N)=O
cytotoxicity at 10 µM: 7.72%

CCN1CCCC(O)(CNCc2ccncc2)C1 (stereo not given)
cytotoxicity at 10 µM: -2.93%

COc1ccc(CN(C)C(=O)CN2CC(n3cc(C)cn3)C2)cc1F
cytotoxicity at 10 µM: 1.59%

O=C(C1CCCC1)N1CCCC([C@@H]2C[C@H](C(F)F)n3ncnc3N2)C1 (stereo not given in full)
cytotoxicity at 10 µM: 4.54%

CS(=O)(=O)N1CCCC1c1cccc(Cc2ccccc2F)n1 (stereo not given)
cytotoxicity at 10 µM: -13.2%

c1cc(CN2CCN3C[C@H](Oc4cncnc4)C[C@H]3C2)ccn1
cytotoxicity at 10 µM: -108%

Cc1ccc2c(n1)N(C)CCN(Cc1ccco1)C2
cytotoxicity at 10 µM: -4.97%
